Data on one molecule can be found in ChEMBL document CHEMBL4342456, “Preventing Morphine-Seeking Behavior through the Re-Engineering of Vincamine's Biological Activity” (J Med Chem, 2020).

Activity calls are given as the source filed them. No cut-off for these calls is given here.

The target of series [1] is C-C chemokine receptor type 8 (Homo sapiens, UniProt P51685). Description: Antagonist activity at human CCR8 expressed in CHOK1 cells assessed as inhibition in CCL1-induced beta-arrestin 2 recruitment at 20 uM incubated for 30 mins followed by CCL1 addition and measured after 90 or 180 mins by pathhunter beta-arrestin assay relative to control. The format is cell-based. The gist of the method: (§1)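 PathHunter beta-arrestin recruitment, antagonist mode, run at DiscoverX. Cells seeded and held at 37 °C, then preincubated with test sample for 30 min at 37 °C or room temperature (1% vehicle). Agonist then added at EC80 for 90 or 180 min. IC50 comes from concentration–response runs in the same format.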
Sequence of C-C chemokine receptor type 8 (P51685 whole entry): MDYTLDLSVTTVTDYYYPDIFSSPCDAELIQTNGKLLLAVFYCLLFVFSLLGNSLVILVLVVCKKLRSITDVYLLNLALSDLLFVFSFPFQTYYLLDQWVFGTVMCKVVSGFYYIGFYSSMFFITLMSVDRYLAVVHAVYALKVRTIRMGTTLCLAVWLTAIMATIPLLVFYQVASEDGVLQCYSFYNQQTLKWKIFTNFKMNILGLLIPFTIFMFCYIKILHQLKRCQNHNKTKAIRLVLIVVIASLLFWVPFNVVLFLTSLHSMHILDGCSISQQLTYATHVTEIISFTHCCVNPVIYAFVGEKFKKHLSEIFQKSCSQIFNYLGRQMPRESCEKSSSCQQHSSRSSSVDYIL
On the technique in general: Arrestin recruitment assays detect the binding of arrestin to an activated receptor.

For series [2], the target named is T1, Muscarinic acetylcholine receptor M4 (Homo sapiens) (UniProt P08173).
T1 sequence (whole entry): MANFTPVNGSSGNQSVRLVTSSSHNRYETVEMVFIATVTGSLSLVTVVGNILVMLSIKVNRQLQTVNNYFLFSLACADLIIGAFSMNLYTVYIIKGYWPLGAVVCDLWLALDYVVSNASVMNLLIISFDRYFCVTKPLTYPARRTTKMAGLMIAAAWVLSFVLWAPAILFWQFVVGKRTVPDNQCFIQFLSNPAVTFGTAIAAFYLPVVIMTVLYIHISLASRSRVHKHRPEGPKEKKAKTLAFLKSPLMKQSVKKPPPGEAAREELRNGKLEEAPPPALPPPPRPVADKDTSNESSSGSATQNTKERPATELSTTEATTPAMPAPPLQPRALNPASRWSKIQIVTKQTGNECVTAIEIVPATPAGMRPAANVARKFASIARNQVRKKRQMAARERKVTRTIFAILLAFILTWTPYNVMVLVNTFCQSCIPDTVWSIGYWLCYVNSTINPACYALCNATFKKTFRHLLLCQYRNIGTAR
The experiment in a line: Antagonist activity at human Gs/Gi/o-coupled CHRM4 expressed in CHOK1 cells assessed as inhibition in acetylcholine-induced beta-arrestin 2 recruitment at 20 uM incubated for 30 mins followed by acetylcholine addition and measured after 90 or 180 mins by pathhunter beta-arrestin assay relative to control. Format: cell-based. The gist of the method: as §1

Series [3] concerns the target C-X-C chemokine receptor type 4 (Homo sapiens) (UniProt P61073). Description: Antagonist activity at human Gi/o-coupled CXCR4 expressed in mouse C2C12 cells assessed as inhibition in CXCL12-induced beta-arrestin 2 recruitment at 20 uM incubated for 30 mins followed by CXCL12 addition and measured after 90 or 180 mins by pathhunter beta-arrestin assay relative to control. The format is cell-based. The gist of the method: as §1

The target of series [4] is T2, Neuropeptide S receptor (Homo sapiens) (UniProt Q6W5P4).
T2 sequence (whole entry): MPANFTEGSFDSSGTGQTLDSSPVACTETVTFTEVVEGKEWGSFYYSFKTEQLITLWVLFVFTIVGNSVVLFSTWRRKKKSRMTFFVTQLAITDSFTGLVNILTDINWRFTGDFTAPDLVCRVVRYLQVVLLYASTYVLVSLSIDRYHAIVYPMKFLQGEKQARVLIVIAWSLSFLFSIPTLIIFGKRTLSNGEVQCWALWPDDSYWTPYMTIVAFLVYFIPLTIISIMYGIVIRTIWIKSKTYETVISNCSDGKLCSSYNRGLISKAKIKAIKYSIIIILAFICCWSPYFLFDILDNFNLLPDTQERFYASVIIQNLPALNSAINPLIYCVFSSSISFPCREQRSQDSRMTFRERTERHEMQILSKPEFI
Description: Antagonist activity at human Gq-coupled NPSR1b expressed in human U2OS cells assessed as inhibition in neuropeptide S-induced beta-arrestin 2 recruitment at 20 uM incubated for 30 mins followed by neuropeptide S addition and measured after 90 or 180 mins by pathhunter beta-arrestin assay relative to control. The format is cell-based. An outline of the steps: as §1

In series [5] the target is Prostacyclin receptor (Homo sapiens, UniProt P43119). Description: Antagonist activity at human Gs-coupled PTGIR assessed as inhibition in beraprost-induced beta-arrestin 2 recruitment at 20 uM incubated for 30 mins followed by beraprost- addition and measured after 90 or 180 mins by pathhunter beta-arrestin assay relative to control. An outline of the steps: as §1
Sequence of Prostacyclin receptor (P43119 whole entry): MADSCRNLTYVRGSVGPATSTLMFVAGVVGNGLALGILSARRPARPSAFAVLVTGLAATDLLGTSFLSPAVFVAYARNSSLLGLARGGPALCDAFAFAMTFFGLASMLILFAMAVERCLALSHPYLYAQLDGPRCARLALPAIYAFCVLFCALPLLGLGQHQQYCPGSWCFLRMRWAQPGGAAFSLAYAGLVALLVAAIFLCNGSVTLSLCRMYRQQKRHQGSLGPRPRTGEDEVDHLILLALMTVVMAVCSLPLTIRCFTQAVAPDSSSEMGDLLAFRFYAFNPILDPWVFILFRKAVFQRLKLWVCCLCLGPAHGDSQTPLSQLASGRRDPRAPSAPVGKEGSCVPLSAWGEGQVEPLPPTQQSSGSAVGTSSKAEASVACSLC
Series [6] is described as follows: Stability of compound in pH 2.0 HCl aqueous solution assessed as parent compound remaining at 0.025 mmol measured after 24 hrs. The following applies: read-out: Stability. The format is physicochemical. An outline of the steps: (§2)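 Acid stability: compound held 24 h at 37 °C in acidic aqueous media at pH 2.0 or pH 4.88. Percent recovery of parent compound was measured.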

A short description of series [7]: Stability of compound in pH 4.88 HCl aqueous solution assessed as parent compound remaining at 0.026 mmol measured after 24 hrs. The format is physicochemical. The following applies: read-out: Stability. The gist of the method: as §2
Series [8] has as its system Mus musculus. The experiment in a line: Suppression of drug-induced cocaine-seeking behavior in C57BL/6J mouse assessed as reduction in morphine-conditioned place preference at 60 nmol, icv administered 20 mins prior to behavioral morphine addition measured twice weekly for 7 weeks. The format is functional, organism-based. The note with it: in the assay text read “morphine-seeking” for “cocaine-seeking”. The gist of the method:
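Male C57BL/6J mice, 7–11 weeks, 20–33 g. Three-compartment counterbalanced place conditioning. Test agent given i.c.v. in 10% Solutol HS 15/90% saline, 20 min before morphine (10 mg/kg i.p., in 0.9% saline). Mice then confined 40 min in the paired outer chamber. Saline i.p. conditioning in the opposite chamber followed 4 h later. Preference was scored in a 30 min automated test. n = 16–30/group; two-way ANOVA with Tukey post hoc.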

A short description of series [9]: Toxicity in C57BL/6J mouse assessed as induction of behavioral changes at 60 nmol, icv. The note with it: in vivo, icv_or_intrathecal.
Series [10] concerns the target Histamine H1 receptor (Homo sapiens) (UniProt P35367). The following applies: at 20 µM.
The test system of series [11] is Mus musculus. Description: Suppression of drug-induced morphine-seeking behavior in C57BL/6J mouse assessed as reduction in stress-induced reinstatement of morphine-CPP at 60 nmol, icv administered 15 mins prior to testing by forced swim test.

Sequence of Histamine H1 receptor (Homo sapiens) (P35367 whole entry): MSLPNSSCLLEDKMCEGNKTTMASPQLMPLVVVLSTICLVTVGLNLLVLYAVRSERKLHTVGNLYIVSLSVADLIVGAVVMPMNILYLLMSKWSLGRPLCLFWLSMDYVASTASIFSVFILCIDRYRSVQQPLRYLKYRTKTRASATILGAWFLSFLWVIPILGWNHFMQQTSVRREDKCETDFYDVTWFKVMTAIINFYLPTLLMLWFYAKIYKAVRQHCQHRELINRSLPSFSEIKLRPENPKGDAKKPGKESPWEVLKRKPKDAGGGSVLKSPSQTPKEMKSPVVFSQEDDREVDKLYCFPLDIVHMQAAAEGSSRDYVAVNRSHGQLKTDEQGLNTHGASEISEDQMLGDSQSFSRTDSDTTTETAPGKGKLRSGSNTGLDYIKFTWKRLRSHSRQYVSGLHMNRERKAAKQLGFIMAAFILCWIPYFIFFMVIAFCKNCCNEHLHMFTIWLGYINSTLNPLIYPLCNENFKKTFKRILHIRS
Sequence of C-X-C chemokine receptor type 4 (Homo sapiens) (P61073 whole entry): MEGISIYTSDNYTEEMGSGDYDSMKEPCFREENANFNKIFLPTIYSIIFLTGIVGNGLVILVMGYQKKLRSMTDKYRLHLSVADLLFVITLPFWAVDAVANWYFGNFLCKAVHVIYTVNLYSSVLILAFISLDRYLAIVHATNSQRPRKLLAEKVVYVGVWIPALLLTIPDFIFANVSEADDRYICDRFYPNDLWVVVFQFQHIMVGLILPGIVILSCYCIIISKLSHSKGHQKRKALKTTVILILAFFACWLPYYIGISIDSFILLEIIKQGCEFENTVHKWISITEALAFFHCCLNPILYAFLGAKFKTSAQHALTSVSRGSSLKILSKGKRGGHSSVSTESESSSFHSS

As usually defined, the inhibition is the share of the control response that was lost under treatment. Turning to `CC[C@@]12CCCN3CCc4c([nH]c5ccccc45)[C@]31N(Cc1cn(Cc3ccccc3)nn1)C(=O)C2`, the inhibition in series [1] worked out at 59%; in series [2], 75%; in [3] it was 34%; in series [4], 30%; in series [5], 75%; in [10] it was 17%. The remaining at 24 h, 0.025 mmol in series [6] was 92.1%. In addition, in [7], the remaining at 24 h, 0.026 mmol is 99.2%. Also, the outcome in series [8] and in [11] was Active. The Activity result in series [9] is “Non-Toxic”.
